SMILES strings stand for the structures. The source made the active and inactive calls. No cut-off for these calls is given here.

In data set [1] the target is T1, Polyunsaturated fatty acid lipoxygenase ALOX15 (Homo sapiens, UniProt P16050).
T1 sequence (P16050 whole entry): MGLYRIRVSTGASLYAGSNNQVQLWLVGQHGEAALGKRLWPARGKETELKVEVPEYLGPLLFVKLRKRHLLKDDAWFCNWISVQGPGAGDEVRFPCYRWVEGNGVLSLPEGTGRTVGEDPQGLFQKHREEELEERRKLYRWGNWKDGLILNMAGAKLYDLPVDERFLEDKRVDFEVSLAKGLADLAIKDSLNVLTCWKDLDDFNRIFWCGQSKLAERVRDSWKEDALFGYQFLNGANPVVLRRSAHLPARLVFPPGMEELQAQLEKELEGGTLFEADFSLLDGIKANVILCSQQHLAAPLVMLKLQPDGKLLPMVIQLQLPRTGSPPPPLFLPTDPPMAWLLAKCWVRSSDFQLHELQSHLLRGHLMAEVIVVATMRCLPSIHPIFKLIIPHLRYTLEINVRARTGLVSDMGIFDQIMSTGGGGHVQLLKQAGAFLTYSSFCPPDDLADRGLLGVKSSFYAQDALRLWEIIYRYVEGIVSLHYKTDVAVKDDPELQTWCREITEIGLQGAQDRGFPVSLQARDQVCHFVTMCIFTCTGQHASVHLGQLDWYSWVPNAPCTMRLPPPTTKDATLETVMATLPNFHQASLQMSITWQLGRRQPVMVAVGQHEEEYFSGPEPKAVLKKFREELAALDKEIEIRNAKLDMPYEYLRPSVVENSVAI
The data set can be described thus: Inhibition of human 15-LOX-1 assessed as reduction in conversion of linoleic acid to 13(S)-HpODE incubated for 10 mins followed by linoleic acid addition by UV-absorbance analysis.

In data set [2] the target is T2, Polyunsaturated fatty acid lipoxygenase ALOX15 (Mus musculus) (UniProt P39654).
T2 sequence (whole entry): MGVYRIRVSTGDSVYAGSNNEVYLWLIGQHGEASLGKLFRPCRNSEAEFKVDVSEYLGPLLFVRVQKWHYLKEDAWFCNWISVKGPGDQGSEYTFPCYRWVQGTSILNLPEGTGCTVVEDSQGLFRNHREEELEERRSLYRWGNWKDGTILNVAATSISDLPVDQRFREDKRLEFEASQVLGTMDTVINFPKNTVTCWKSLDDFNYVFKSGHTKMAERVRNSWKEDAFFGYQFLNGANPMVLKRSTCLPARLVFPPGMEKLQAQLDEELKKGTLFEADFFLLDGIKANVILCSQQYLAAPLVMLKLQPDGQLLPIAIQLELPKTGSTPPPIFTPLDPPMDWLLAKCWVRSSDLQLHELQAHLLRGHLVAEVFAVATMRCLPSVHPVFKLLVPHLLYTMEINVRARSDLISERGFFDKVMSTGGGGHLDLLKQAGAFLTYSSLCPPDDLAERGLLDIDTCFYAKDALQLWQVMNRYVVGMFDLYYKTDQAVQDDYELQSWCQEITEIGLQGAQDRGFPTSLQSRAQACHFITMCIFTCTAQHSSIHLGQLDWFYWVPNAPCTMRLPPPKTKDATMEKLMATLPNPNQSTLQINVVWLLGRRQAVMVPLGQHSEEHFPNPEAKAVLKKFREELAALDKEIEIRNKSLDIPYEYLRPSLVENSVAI
Nature of the data set: Inhibition of 15-LOX-1 in mouse HT22 cells assessed as inhibition of glutamate-induced lipid peroxidation at 10 uM incubated for 6 to 7 hrs by BODIPY 581/591 C11 staining based FACS analysis. Format: cell-based. The note with it: HT-22. In outline:
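HT-22 cells were seeded at 5x10^4 per well and incubated overnight. They were then exposed to 4 mM glutamate in DMEM/10% FCS, with or without 10 µM test inhibitor or 1 µM PD146176, for 6-7 h or 14-16 h. Cells were stained with BODIPY 581/591 C11 at 2 µM final for 1 h at 37 °C. The red-to-green fluorescence shift was read by flow cytometry (488 nm excitation). At least 3 experiments were run, each in triplicate.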
(In general: A flow cytometer gives signals particle by particle.)

In data set [3] the target is T3, Polyunsaturated fatty acid lipoxygenase ALOX15 (Homo sapiens) (UniProt P16050).
T3 sequence (whole entry): T1 sequence (P16050 whole entry)
Nature of the data set: Competitive inhibition of human 15-LOX-1 assessed as apparent Vmax at 5 uM by Lineweaver-Burk plot analysis (reference value: 1.6 +/- 0.2 10^-4abs/s). In outline: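 Purified enzyme activity was read as UV absorbance at 234 nm of the product formed from linoleic acid substrate, in 96-well format. Substrate-dependence runs were done with and without inhibitor. Apparent Km and Vmax were derived from Lineweaver-Burk plots.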

The target of data set [4] is T2, Polyunsaturated fatty acid lipoxygenase ALOX15 (Mus musculus). Nature of the data set: Inhibition of 15-LOX-1 in C57bl/6 mouse precision-cut lung slices assessed as reduction in LPS-stimulated TNFalpha mRNA expression level at 50 uM incubated for 20 hrs followed by LPS stimulation for 4 hrs in presence of linoleic acid by RT-qPCR analysis. In outline:
(§1)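 Lung slices, 250 μm, were cut from agarose-filled lungs of male C57bl/6 mice aged 8-10 weeks and cultured at 37 °C in 5% CO2 in supplemented DMEM, 3 slices per well. Inhibitor was given for 20 h with 10 μM linoleic acid. For the last 4 h, 10 ng/ml LPS plus 10 ng/ml IFNγ were added. Read-out was RT-qPCR (10 ng cDNA, GAPDH assay included), in duplicate or triplicate wells, as fold change versus LPS/linoleic acid control, with 4-6 independent experiments.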
(In general: Real-time PCR tracks product formation cycle by cycle.)

The target is the same in data set [5]. The data set can be described thus: Inhibition of 15-LOX-1 in mouse HT22 cells assessed as protection against glutamate-induced cell impedance at 10 uM incubated up to 8 hrs following glutamate challenge measured up to 20 hrs by real time cell viability assay. The note with it: HT-22. Format: cell-based. In outline:
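HT-22 cells were seeded at 8x10^3 per well, incubated overnight, then given 4 mM glutamate. Inhibitor was either co-applied (1-20 µM; PD146176 at 1 µM) or added at 10 µM 2, 4, 6 or 8 h after glutamate. Impedance was recorded in real time for 16-20 h, with cell index normalized just before glutamate addition.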

The species named for a further data set is Mus musculus. Nature of the data set: Toxicity in C57bl/6 mouse precision-cut lung slices assessed as decrease in tissue viability up to 50 uM after 20 hrs in presence of linoleic acid by lactate dehydrogenase release assay. Format: organism-based. As to conditions: in vivo. In outline:
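Mouse lung slices were cultured with inhibitor and 10 μM linoleic acid for 20 h at 37 °C. LDH released into the medium was measured by automated analyzer.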

Data set [6] concerns the target T2, Polyunsaturated fatty acid lipoxygenase ALOX15 (Mus musculus). Nature of the data set: Inhibition of 15-LOX-1 in C57bl/6 mouse precision-cut lung slices assessed as reduction in LPS-stimulated iNOS mRNA expression level at 50 uM incubated for 20 hrs followed by LPS stimulation for 4 hrs in presence of linoleic acid by RT-qPCR analysis. In outline:
as §1

Data set [7] shares this target. The data set can be described thus: Inhibition of 15-LOX-1 in C57bl/6 mouse precision-cut lung slices assessed as reduction in LPS-stimulated IL-1beta mRNA expression level at 50 uM incubated for 20 hrs followed by LPS stimulation for 4 hrs in presence of linoleic acid by RT-qPCR analysis. In outline: as §1
For data set [8] the target is unchanged. The data set can be described thus: Inhibition of 15-LOX-1 in C57bl/6 mouse precision-cut lung slices assessed as reduction in LPS-stimulated IL-6 mRNA expression level at 5 uM incubated for 20 hrs followed by LPS stimulation for 4 hrs in presence of linoleic acid by RT-qPCR analysis. In outline: as §1

A word on the IC50: it is the concentration that gives 50% inhibition. The inhibition is how much of the control response was suppressed. On to `CCCCNC(=O)c1cc(-c2ccccc2)sc1N`, for which the IC50 in [1] was determined as 12.4 µM. Besides, the inhibition result in data set [2], in data set [5] and in data set [8] was “Active” in each case. In data set [3], the Vmax(app) worked out at 1.5 ×10⁻⁴ abs/s. The inhibition in [4], in [6] and in data set [7] was 50% in each case. The Activity result in the data set listed under Mus musculus is recorded as “Non-Toxic”.

For the origin of these results see ChEMBL document CHEMBL3871264, “Design of a novel thiophene inhibitor of 15-lipoxygenase-1 with both anti-inflammatory and neuroprotective properties” (Eur J Med Chem, 2016).
